Assay results: ChEMBL document CHEMBL2434928, “New derivatives of salicylamides: Preparation and antimicrobial activity against various bacterial species” (2013)
In brackets after ≈: the same amount, converted by molar mass.

Assays:
Format in all cases: functional
Clostridium perfringens = test: Antimicrobial activity against Clostridium perfringens CNCTC 5770 after 24 hrs by broth microdilution method; conditions: CNCTC 5770, 24 h
Procedure, shortened: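 Colonies grown on blood agar (nutrient agar, 5% ovine blood) were suspended in PBS pH 7.2–7.3, set to 0.5 McFarland, and diluted 1:20 in MH broth for the final inoculum. Compounds were in DMSO (≤2.5% final), tested by NCCLS-modified microdilution with drug-free, sterility and DMSO controls.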

Staphylococcus aureus [1] = test: Antimicrobial activity against methicillin-resistant Staphylococcus aureus 3202 after 24 hrs by broth microdilution method; conditions: Staphylococcus aureus, 3202, 24 h
Procedure, shortened: (§1)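 Colonies grown on nutrient agar with 5% ovine blood were suspended in PBS (pH 7.2–7.3), adjusted to 0.5 McFarland, and diluted 1:20 in Mueller–Hinton broth. Compounds were dissolved in DMSO (final ≤2.5%) and tested by NCCLS-modified broth microdilution with drug-free, sterility and broth+DMSO controls.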

Mycobacterium kansasii = test: Antimycobacterial activity against Mycobacterium kansasii DSM 44162 after 7 days; conditions: DSM 44162, 168 h
Procedure, shortened: (§2)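 MIC by broth microdilution in Middlebrook 7H9 with ADC enrichment. Compounds were dissolved in DMSO. Inoculum: colonies in sterile water adjusted to 0.5 McFarland, then diluted 1:1000 in sterile water. Drug-free, sterility and medium+DMSO controls were included. Wells were read visually after static incubation in the dark.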

Pasteurella multocida = test: Antimicrobial activity against Pasteurella multocida clinical isolate after 24 hrs by broth microdilution method
Procedure, shortened: (§3)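 Broth microdilution MIC in Mueller–Hinton broth, per modified NCCLS guidelines. Strains were grown on nutrient agar with 5% ovine blood. Colonies were suspended in PBS (pH 7.2–7.3), adjusted to 0.5 McFarland, then diluted 1:20 in MH broth. Compounds were in DMSO, ≤2.5% final. Drug-free, sterility and DMSO controls were included.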

Staphylococcus aureus [2] = test: Antimicrobial activity against methicillin-resistant Staphylococcus aureus 630 after 24 hrs by broth microdilution method; conditions: Staphylococcus aureus, 630, 24 h; procedure, shortened: as §1
Staphylococcus aureus [3] = test: Antimicrobial activity against Staphylococcus aureus ATCC 29213 after 24 hrs by broth microdilution method; conditions: ATCC 29213, 24 h; procedure, shortened: as §3
Staphylococcus aureus [4] = test: Antimicrobial activity against methicillin-resistant Staphylococcus aureus 63718 after 24 hrs by broth microdilution method; conditions: Staphylococcus aureus, 63718, 24 h; procedure, shortened: as §1
Bacillus cereus = test: Antimicrobial activity against Bacillus cereus ATCC 14579 after 24 hrs by broth microdilution method; conditions: ATCC 14579, 24 h; procedure, shortened: as §3
Mycobacterium marinum = test: Antimycobacterial activity against Mycobacterium marinum CAMP 5644 after 21 days; conditions: CAMP 5644, 504 h; procedure, shortened: as §2
[5] = tested on: Mycolicibacterium smegmatis; test: Antimycobacterial activity against Mycobacterium smegmatis ATCC 700084 after 3 days; conditions: ATCC 700084, 72 h
Procedure, shortened: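 Middlebrook 7H9 plus ADC broth microdilution MIC, with compounds in DMSO. Colonies were suspended in sterile water to 0.5 McFarland, then diluted 1:1000 in sterile water. Drug-free, sterility and DMSO controls were included. The visual read followed 3 days of static aerobic incubation at 37 °C in darkness.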

| SMILES | MIC (Clostridium perfringens) [µM] | MIC (Staphylococcus aureus [1]) [µM] | MIC (Mycobacterium kansasii) [µM] | MIC (Pasteurella multocida) [µM] | MIC (Staphylococcus aureus [2]) [µM] | MIC (Staphylococcus aureus [3]) [µM] | MIC (Staphylococcus aureus [4]) [µM] | MIC (Bacillus cereus) [µM] | MIC (Mycobacterium marinum) [µM] | MIC [5] [µM] |
| --- | --- | --- | --- | --- | --- | --- | --- | --- | --- | --- |
| O=C(N[C@@H](Cc1ccccc1)C(=O)Nc1ccc(Cl)c(Cl)c1)c1ccc(Cl)cc1O | 34.5 (≈ 16 µg/mL) | 1.07 (≈ 0.496 µg/mL) | 34.5 (≈ 16 µg/mL) | > 552 | 2.15 (≈ 0.997 µg/mL) | 1.07 (≈ 0.496 µg/mL) | 2.15 (≈ 0.997 µg/mL) | 1.07 (≈ 0.496 µg/mL) | 138 (≈ 64 µg/mL) | 69 (≈ 32 µg/mL) |
| Cc1ccc(NC(=O)c2cc(Cl)ccc2O)cc1 | > 978 | > 978 | 30.6 (≈ 8 µg/mL) | 1.91 (≈ 0.5 µg/mL) | > 978 | > 978 | > 978 | 30.6 (≈ 8 µg/mL) | 61.1 (≈ 16 µg/mL) | > 978 |
| Cc1ccc(NC(=O)[C@H](Cc2ccccc2)NC(=O)c2cc(Cl)ccc2O)cc1 | > 626 | > 626 |  | > 626 | > 626 | > 626 | > 626 | > 626 |  |  |
| CC(C)[C@H](NC(=O)OCc1ccccc1)C(=O)Oc1ccc(Cl)cc1C(=O)Nc1ccccc1 |  |  |  | > 517 |  | > 517 |  | > 517 |  |  |
| Cc1ccc(NC(=O)c2cc(Cl)ccc2OC(=O)[C@H](C)NC(=O)OCc2ccccc2)cc1 |  |  | 17.1 (≈ 8 µg/mL) | 2.14 (≈ 0.999 µg/mL) |  | 34.3 (≈ 16 µg/mL) |  | 7.13 (≈ 3.33 µg/mL) | 68.5 (≈ 32 µg/mL) | > 548 |
| Cc1ccc(NC(=O)c2cc(Cl)ccc2OC(=O)[C@@H](NC(=O)OCc2ccccc2)C(C)C)cc1 |  |  | 129 (≈ 63.9 µg/mL) | 4.04 (≈ 2 µg/mL) |  | 32.3 (≈ 16 µg/mL) |  | 32.3 (≈ 16 µg/mL) | 259 (≈ 128 µg/mL) | 259 (≈ 128 µg/mL) |
| Cc1ccc(NC(=O)c2cc(Cl)ccc2OC(=O)[C@H](Cc2ccccc2)NC(=O)OCc2ccccc2)cc1 |  |  | 58.9 (≈ 32 µg/mL) | 7.36 (≈ 4 µg/mL) |  |  |  | 29.5 (≈ 16 µg/mL) | 118 (≈ 64.1 µg/mL) | 236 (≈ 128 µg/mL) |
| Cc1ccc(NC(=O)[C@@H](NC(=O)c2cc(Cl)ccc2O)C(C)C)cc1 | 88.7 (≈ 32 µg/mL) | 88.7 (≈ 32 µg/mL) | 88.7 (≈ 32 µg/mL) | 88.7 (≈ 32 µg/mL) | > 709 | 88.7 (≈ 32 µg/mL) | > 709 | 22.2 (≈ 8 µg/mL) | 355 (≈ 128 µg/mL) | > 709 |
| CC(C)[C@H](NC(=O)OCc1ccccc1)C(=O)Oc1ccc(Cl)cc1C(=O)Nc1ccc(Br)cc1 | 3.57 (≈ 2 µg/mL) | 1.78 (≈ 0.997 µg/mL) | 14.3 (≈ 8 µg/mL) | 0.89 (≈ 0.498 µg/mL) | 1.78 (≈ 0.997 µg/mL) | 3.57 (≈ 2 µg/mL) | 3.57 (≈ 2 µg/mL) | 1.78 (≈ 0.997 µg/mL) | 14.3 (≈ 8 µg/mL) | 57.2 (≈ 32 µg/mL) |
| O=C(N[C@@H](Cc1ccccc1)C(=O)Oc1ccc(Cl)cc1C(=O)Nc1ccc(Cl)c(Cl)c1)OCc1ccccc1 | 1.67 (≈ 0.998 µg/mL) | 0.2 (≈ 0.12 µg/mL) | 13.4 (≈ 8 µg/mL) | 0.83 (≈ 0.496 µg/mL) | 0.2 (≈ 0.12 µg/mL) | 1.67 (≈ 0.998 µg/mL) | 0.2 (≈ 0.12 µg/mL) | 0.41 (≈ 0.245 µg/mL) | 26.8 (≈ 16 µg/mL) | 26.8 (≈ 16 µg/mL) |
| CC1(C)S[C@@H]2[C@H](NC(=O)[C@H](N)c3ccccc3)C(=O)N2[C@H]1C(=O)O [AMPICILLIN] | < 0.72 | > 45.8 |  | 1.43 (≈ 0.5 µg/mL) | > 45.8 | 5.72 (≈ 2 µg/mL) | > 45.8 | > 45.8 |  |  |
| O=C(O)c1cn(C2CC2)c2cc(N3CCNCC3)c(F)cc2c1=O [CIPROFLOXACIN] |  | > 48.3 |  |  | > 48.3 | > 48.3 | > 48.3 |  |  |  |
| NNC(=O)c1ccncc1 [ISONIAZID] |  |  |  |  |  |  |  |  | 467 (≈ 64 µg/mL) | 117 (≈ 16 µg/mL) |
